Screening results from PubChem BioAssay.
APJ agonist: activates the human apelin receptor APJ; CHO-K1 APJ PathHunter beta-arrestin, luminescence; 0% DMSO wells, 100% apelin; activation, % at 20 µM; actives 0.11% (n = 330,000); AID 2520;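 active = activation more than six SD over the plate average, tested at 20 µM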
Target sequence (P35414 whole entry, looked up): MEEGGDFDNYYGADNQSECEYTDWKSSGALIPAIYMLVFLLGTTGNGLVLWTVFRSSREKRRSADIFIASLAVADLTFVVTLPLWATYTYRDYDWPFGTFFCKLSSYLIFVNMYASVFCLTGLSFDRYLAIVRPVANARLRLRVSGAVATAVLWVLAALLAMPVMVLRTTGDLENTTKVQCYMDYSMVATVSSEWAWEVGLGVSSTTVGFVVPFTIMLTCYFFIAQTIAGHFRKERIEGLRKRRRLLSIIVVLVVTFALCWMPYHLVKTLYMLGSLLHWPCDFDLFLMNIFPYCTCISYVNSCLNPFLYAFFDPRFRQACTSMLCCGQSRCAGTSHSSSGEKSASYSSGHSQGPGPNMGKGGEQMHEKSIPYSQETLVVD
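system = engineered CHO-K1 APJ arrestin reporter cells | input = 1000 cells per well | timing = overnight seeding, 90 min compound at 25 °C, 1 h detection | measured by = enzyme-fragment complementation luminescence | read-out = beta-arrestin recruitment to APJ as agonist activity, luminescent signal | control set = negative DMSO alone, positive Apelin-13 at 10 nM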
APJ antagonist: APJ receptor antagonism. P35414. CHO-K1 APJ beta-arrestin complementation, luminescence. inhibition, % at 20 µM. actives 0.32% (n = 330,000). AID 2521;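 active = inhibition above about 40% at 20 µM, limit read from the data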;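 note: cells challenged with 10 nM apelin-13 agonist together with compound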
HTR2A ag: agonists of mouse serotonin 5-HT2A receptor (HTR2A) | activation, % at 7.6 µM | CHO-K1 mHTR2A beta-arrestin complementation, luminescence; percent of 30 µM serotonin response | actives 0.66% (n = 360,000) | P35363;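 active = activation above a run cutoff, the mean activation of all tested compounds plus 3 SD, cut at about 14% in these data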
CXCR6 block: blocks human CXCR6 beta-arrestin recruitment. inhibition, % at 20 µM. CHO-K1 PathHunter CXCR6 beta-arrestin, luminescence. actives 0.36% (n = 360,000). O00574; in the data active = inhibition above about 34%, passing the limit was not always enough;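 note: antagonist mode with CXCL16 agonist at 10 nM final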
CCR6 antag: blocks CCL20-driven beta-arrestin recruitment at human CCR6; actives 0.49% (n = 340,000); CHO-K1 CCR6 PathHunter beta-arrestin, luminescence, CCL20-stimulated; P51684; inhibition, % at 20 µM;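 active = compounds whose inhibition of the agonist-driven luminescence signal at 20 µM reaches about 50%, limit read from the data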;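 note: cells stimulated with CCL20 at 14 nM final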
EBI2 block: antagonists of human EBI2 receptor. EBI2 beta-arrestin recruitment, luminescence, 7a,25-OHC stimulated. inhibition, % at 5 µM. actives 0.81% (n = 360,000); in the data active = inhibition above about 38%;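 note: enzyme fragment complementation signal reports receptor beta-arrestin coupling in cells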
EBI2 antag conf: EBI2 (human) antagonism, single concentration confirmation; shares compounds with EBI2 block; EBI2 beta-arrestin luminescence, 7a,25-OHC antagonism; inhibition, % at 5 µM; actives 29% (n = 2,400);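 active = inhibition of at least 50%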
EBI2 ag: activates EBI2, counter-screen for EBI2 antagonists | shares compounds with EBI2 block | EBI2-expressing cells, agonist mode, luminescence, 60 min; 0% vehicle, 100% 7α,25-dihydroxycholesterol control | activation, % at 5 µM | 2,400 tested, under 10 active | AID 652000;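 active = activation of at least 50%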
bGal counter: counter-screen for EBI2 antagonists: E. coli beta-galactosidase inhibition; inhibition, % at 5 µM; actives 1% (n = 2,400); shares compounds with EBI2 block; AID 652176; purified beta-galactosidase, luminescent Galacton Star, 15 min;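 active = replicate-average signal at least 3 plate SD below neutral wells, shown as high inhibition, flagging enzyme-inhibiting false positives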;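 note: higher means stronger loss of beta-gal luminescence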
Each line names hits and unclear results; the compound was inactive in the other large screens (follow-up assays come after a bar, where shown). Rows were chosen to be rich in hits. Some 2.1% of all compounds tested hit in one or more screens of this group.

COc1ccc(NC(=O)CSc2n[nH]c(-c3ccccn3)n2)cc1	none
CCOC(=O)c1ccc(NC(=O)c2ccccc2[N+](=O)[O-])cc1	none
Cc1cccc(C)c1-n1nnnc1C(c1ccnc2ccccc12)N1CCN(C(=O)OCc2ccccc2)CC1 (stereo unspecified)	EBI2 block 41 (no result: APJ agonist, APJ antagonist, CCR6 antag) | EBI2 antag conf inactive | EBI2 ag inactive | bGal counter inactive
CCOc1cc(/C=N/NC(=O)c2cccnc2)ccc1OC(=O)c1ccco1	none
[O-][n+]1onc2c1CCc1c-2nc(-c2ccccc2)n1OCc1ccccc1	EBI2 block 48.9 | EBI2 antag conf inactive | EBI2 ag inactive | bGal counter inactive
COc1ccc(OC)c(C(=O)Cn2nnc(-c3ccc(N4CCOCC4)cc3)n2)c1	none
COc1ccccc1C(=O)NCC(=O)NNC(=O)C1COc2ccccc2O1 (stereo unspecified)	none
CCOC(=O)C1CCN(C(=O)CSc2ccc(Cl)cc2)CC1	EBI2 block 76.7 | EBI2 antag conf inactive | EBI2 ag inactive | bGal counter inactive
O=C(NCCN1CCOCC1)c1c(O)nc2sccn2c1=O	none
Cc1nn(-c2ccccc2)c(C)c1/C=N/NC(=O)c1cc(-c2ccc(Br)s2)[nH]n1	EBI2 block 59.1 | EBI2 antag conf inactive | EBI2 ag inactive | bGal counter inactive
Cc1nc(NC(=O)CSc2nnc(-c3ccccc3)c(-c3ccccc3)n2)c(Cl)cc1Cl	EBI2 block 42 | EBI2 antag conf inactive | EBI2 ag inactive | bGal counter inactive
Cc1cc(C)cc(N(CC(=O)NC2CCCC2)S(=O)(=O)c2c(C)[nH]c(=O)[nH]c2=O)c1	none
COc1ccc(-c2cc3nc(-c4ccccc4)cc(N4CCC(O)CC4)n3n2)cc1	EBI2 block 64 | EBI2 antag conf 56 | EBI2 ag inactive | bGal counter inactive
CCn1c(N2CCN(C(=O)/C=C/c3ccccc3)CC2)nc2ccccc21	EBI2 block 86 | EBI2 antag conf 56 | EBI2 ag inactive | bGal counter inactive
C(=C\c1ccccc1)/CN1CCN(C(CCc2ccccc2)c2nnnn2C2CCCC2)CC1 (stereo unspecified)	EBI2 block 51 (no result: APJ agonist, APJ antagonist, CCR6 antag) | EBI2 antag conf inactive | EBI2 ag inactive | bGal counter inactive
OC(COc1ccc(Br)cc1)CN1CCN(c2ccccc2)CC1 (stereo unspecified)	EBI2 block 48 | EBI2 antag conf inactive | EBI2 ag inactive | bGal counter inactive
CCN(Cc1ccccc1)C(c1cccs1)c1nnnn1C1CCCCC1 (stereo unspecified)	EBI2 block 49 | EBI2 antag conf inactive | EBI2 ag inactive | bGal counter inactive
Cc1ccc(OCC(=O)N2CCN(C(=O)c3ccco3)CC2)cc1	EBI2 block 52 | EBI2 antag conf inactive | EBI2 ag inactive | bGal counter inactive
N#Cc1c(-c2ccc(Br)cc2)cc(-c2cccnc2)nc1N	none
CC(C)(C)c1cccc(Cn2nnc3ccccc32)c1O	none
CC(CCc1ccccc1)NC(=O)C1CCCN(C(=O)c2cc3sccc3n2C)C1 (stereo unspecified)	EBI2 block 60 | EBI2 antag conf inactive | EBI2 ag inactive | bGal counter inactive
CSc1cccc(NC(=O)CCc2ccccc2)c1	none
COc1ccc(/C=C/C(=O)NCC(=O)N/N=C/c2ccc(OC)cc2)cc1	EBI2 block 62 | EBI2 antag conf inactive | EBI2 ag inactive | bGal counter inactive
COc1ccc(/C=C(/CC(=O)NCc2ccc(Cl)cc2)c2nc3ccccc3s2)cc1	EBI2 block 39 | EBI2 antag conf inactive | EBI2 ag inactive | bGal counter inactive
N=C1/C(=C\c2ccc(-c3cccc(Cl)c3)o2)C(=O)N=C2SC=C(c3ccccc3)N12	none
COC(=O)N1CCN(c2ccc(Cl)c(Cl)c2)CC1	none
C/C=C(/C)C(=O)OC1CC(C)(C)C[C@H]2C3=CC[C@@H]4[C@@]5(C)CCC(O[C@@H]6O[C@@H](C(=O)O)[C@@H](O)C(O[C@@H]7OC[C@H](O)[C@@H](O)[C@@H]7O[C@@H]7OC(CO)C(O)[C@@H](O)[C@@H]7O)C6O[C@@H]6OC(CO)C(O)C(O)C6O)[C@@](C)(CO)[C@@H]5CC[C@]4(C)[C@]3(C)CC(O)[C@@]12CO (stereo partly specified)	none
CCc1ccc(C(C)NC(=O)/C=C/c2ccc(Br)cc2)cc1 (stereo unspecified)	EBI2 block 61 | EBI2 antag conf inactive | EBI2 ag inactive | bGal counter inactive
COc1cc([N+](=O)[O-])cc(/C=C2/SC(=S)N(Cc3ccccc3)C2=O)c1O	none (no result: APJ agonist, APJ antagonist)
COc1ccccc1CNC(=O)C1CCN(S(=O)(=O)N2CCCCC2)CC1	none
CC(C(c1ccc2c(c1)OCO2)c1c(N)n(C)c(=O)n(C)c1=O)[N+](=O)[O-] (stereo unspecified)	none
c1ccc(Cn2cnc3ccccc32)cc1	none
O=C(/C=C/c1ccccc1)N1CCN(C(=O)c2ccco2)CC1	EBI2 block 63 | EBI2 antag conf inactive | EBI2 ag inactive | bGal counter inactive
COc1ccc(N2CCN(C(=O)c3ccc4c(c3)CC(c3ccccc3)OC4=O)CC2)cc1 (stereo unspecified)	EBI2 block 91.3 | EBI2 antag conf 78.4 | EBI2 ag inactive | bGal counter inactive
COc1ccc2cc(C(c3nnnn3C3CCCCC3)N3CCCCCC3)c3nnnn3c2c1 (stereo unspecified)	EBI2 block 54 | EBI2 antag conf inactive | EBI2 ag inactive | bGal counter inactive
CC1(C(=O)NCc2ccccc2)CN(S(C)(=O)=O)CC(=O)N1Cc1cccc(F)c1 (stereo unspecified)	none (no result: APJ agonist, APJ antagonist, CXCR6 block, CCR6 antag)
O=C(COc1ccccc1)NCC(=O)N/N=C/c1ccc(Br)cc1	EBI2 block 38 | EBI2 antag conf inactive | EBI2 ag inactive | bGal counter inactive
Cc1ccc(S(=O)(=O)N2CCCN(C(=O)c3cc4ccccc4[nH]3)CC2)cc1	EBI2 block 53.9 | EBI2 antag conf inactive | EBI2 ag inactive | bGal counter inactive
Cc1ccc(NC(=O)CN(Cc2ccco2)Cc2ccccc2O)cc1C	none
c1ccc(CN2CCN(CCCNc3ccc4nnc(-c5ccccc5)n4n3)CC2)cc1	none
COc1ccc(-c2cc(-c3ccccc3)c(C#N)c(S(C)(=O)=O)n2)cc1	EBI2 block 66 | EBI2 antag conf 72 | EBI2 ag inactive | bGal counter inactive
